Calls of active or inactive are those of the source. The calls are words filed in the database; no cut-off is given here.
Legend:
D(4) dopamine receptor = target: T1, D(4) dopamine receptor (Homo sapiens, UniProt P21917); assay: Displacement of [3H]radioligand from human recombinant dopamine D4.4 receptor expressed in CHO cells by microplate scintillation counting; assay type: cell-based
T1 sequence (P21917 whole entry): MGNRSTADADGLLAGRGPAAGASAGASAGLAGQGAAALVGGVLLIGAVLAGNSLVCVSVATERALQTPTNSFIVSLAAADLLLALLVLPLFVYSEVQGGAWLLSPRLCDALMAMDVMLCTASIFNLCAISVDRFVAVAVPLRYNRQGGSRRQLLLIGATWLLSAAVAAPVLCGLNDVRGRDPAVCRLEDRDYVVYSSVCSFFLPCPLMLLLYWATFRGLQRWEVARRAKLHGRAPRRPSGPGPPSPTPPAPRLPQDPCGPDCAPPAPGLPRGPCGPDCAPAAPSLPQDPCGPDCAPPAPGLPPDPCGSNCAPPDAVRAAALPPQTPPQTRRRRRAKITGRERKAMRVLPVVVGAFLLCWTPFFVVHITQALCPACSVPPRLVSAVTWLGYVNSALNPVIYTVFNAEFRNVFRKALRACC
Procedure, shortened: (§1)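 Human D2L or D3 receptor stably expressed in HEK cells, or D4.4 in CHO cells. Competition binding against [3H]spiperone as the D2-like radioligand. Ki values in nM are means of two or three experiments, each run in triplicate, ± SEM.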

D(1A) dopamine receptor [1] = target: T2, D(1A) dopamine receptor (Homo sapiens, UniProt P21728); assay: Antagonist activity at human dopamine D1 receptor expressed in HEK293 cells assessed as inhibition of SKF-38393-induced calcium influx; assay type: functional, cell-based
T2 sequence (P21728 whole entry): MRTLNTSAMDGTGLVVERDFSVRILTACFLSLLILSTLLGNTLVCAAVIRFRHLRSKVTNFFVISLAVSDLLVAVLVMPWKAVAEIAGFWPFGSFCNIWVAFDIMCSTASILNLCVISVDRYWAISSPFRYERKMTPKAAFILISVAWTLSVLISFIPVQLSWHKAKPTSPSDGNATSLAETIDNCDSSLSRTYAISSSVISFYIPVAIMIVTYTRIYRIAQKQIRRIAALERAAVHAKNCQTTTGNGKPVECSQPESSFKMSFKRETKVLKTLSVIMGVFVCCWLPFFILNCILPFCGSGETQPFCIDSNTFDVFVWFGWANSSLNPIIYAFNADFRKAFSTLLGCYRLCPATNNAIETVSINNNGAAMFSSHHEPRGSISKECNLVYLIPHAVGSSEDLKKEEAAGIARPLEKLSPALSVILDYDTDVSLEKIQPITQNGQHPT
Procedure, shortened: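 HEK293 cells stably expressing the human D1 receptor were loaded with a fluorescent dye. Cells were preincubated with rising concentrations of test ligand, then SKF 38393 agonist was injected. Ca2+-induced fluorescence was read on a microplate reader.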

D(2) dopamine receptor [2] = target: T3, D(2) dopamine receptor (Homo sapiens, UniProt P14416); assay: Antagonist activity at human dopamine D2L receptor expressed in HEK293 cells assessed as inhibition of quinpirole-induced calcium influx
T3 sequence (P14416 whole entry): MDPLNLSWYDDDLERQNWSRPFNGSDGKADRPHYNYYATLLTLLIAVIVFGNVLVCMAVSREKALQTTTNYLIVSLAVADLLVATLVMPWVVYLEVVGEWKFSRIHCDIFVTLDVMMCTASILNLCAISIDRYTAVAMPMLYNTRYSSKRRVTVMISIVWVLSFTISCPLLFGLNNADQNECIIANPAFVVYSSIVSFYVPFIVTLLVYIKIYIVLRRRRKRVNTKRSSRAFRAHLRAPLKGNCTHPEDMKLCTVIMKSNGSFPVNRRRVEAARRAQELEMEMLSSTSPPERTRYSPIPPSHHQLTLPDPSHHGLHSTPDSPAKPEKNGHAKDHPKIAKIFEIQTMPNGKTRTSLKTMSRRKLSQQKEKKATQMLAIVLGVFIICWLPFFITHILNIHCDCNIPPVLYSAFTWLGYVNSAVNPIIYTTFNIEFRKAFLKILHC

D(1A) dopamine receptor [3] = target: T2, D(1A) dopamine receptor; assay: Displacement of [3H]SCH23390 from human recombinant dopamine D1 receptor expressed in HEK293 cells by microplate scintillation counting; assay type: cell-based
Procedure, shortened: (§2)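 Human D1 or D5 receptor stably expressed in HEK cells. Ki values in nM are means of two or three experiments, each run in triplicate, ± SEM.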

D(2) dopamine receptor [4] = target: T3, D(2) dopamine receptor; assay: Displacement of [3H]spiperone from human recombinant dopamine D2L receptor expressed in HEK293 cells by microplate scintillation counting; assay type: cell-based; procedure, shortened: as §1
D(3) dopamine receptor = D(3) dopamine receptor (Homo sapiens, UniProt P35462); assay: Displacement of [3H]radioligand from human recombinant dopamine D3 receptor expressed in HEK293 cells by microplate scintillation counting; assay type: cell-based; procedure, shortened: as §1
Chain of D(3) dopamine receptor (P35462 whole entry): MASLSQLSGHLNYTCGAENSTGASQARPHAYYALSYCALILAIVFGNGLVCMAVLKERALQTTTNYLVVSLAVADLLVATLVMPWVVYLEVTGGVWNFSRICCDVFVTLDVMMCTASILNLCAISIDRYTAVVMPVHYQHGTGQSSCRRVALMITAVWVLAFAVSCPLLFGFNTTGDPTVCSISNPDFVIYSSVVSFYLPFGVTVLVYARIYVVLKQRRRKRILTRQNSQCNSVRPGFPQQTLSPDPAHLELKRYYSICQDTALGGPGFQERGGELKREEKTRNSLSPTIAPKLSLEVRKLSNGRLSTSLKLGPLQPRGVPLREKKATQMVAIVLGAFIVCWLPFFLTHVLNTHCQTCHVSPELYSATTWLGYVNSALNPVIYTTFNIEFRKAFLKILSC

D(1B) dopamine receptor = D(1B) dopamine receptor (Homo sapiens, UniProt P21918); assay: Displacement of [3H]radioligand from human recombinant dopamine D5 receptor expressed in HEK293 cells by microplate scintillation counting; assay type: cell-based; procedure, shortened: as §2
Chain of D(1B) dopamine receptor (P21918 whole entry): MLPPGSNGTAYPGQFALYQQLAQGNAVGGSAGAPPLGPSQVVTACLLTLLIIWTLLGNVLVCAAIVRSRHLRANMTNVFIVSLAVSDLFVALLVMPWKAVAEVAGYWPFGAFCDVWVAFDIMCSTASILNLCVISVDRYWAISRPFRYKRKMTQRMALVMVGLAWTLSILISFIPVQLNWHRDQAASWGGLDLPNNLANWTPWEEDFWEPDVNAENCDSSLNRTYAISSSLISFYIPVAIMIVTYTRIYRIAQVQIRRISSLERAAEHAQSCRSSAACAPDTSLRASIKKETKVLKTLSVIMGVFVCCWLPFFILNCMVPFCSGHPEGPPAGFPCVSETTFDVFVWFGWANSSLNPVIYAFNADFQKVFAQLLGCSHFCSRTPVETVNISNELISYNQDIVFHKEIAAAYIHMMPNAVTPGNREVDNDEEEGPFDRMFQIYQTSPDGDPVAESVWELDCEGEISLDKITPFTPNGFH

[5] = Selectivity for dopamine D5 receptor over dopamine D1 receptor

Row | Compound | Ki (D(4) dopamine receptor) | Activity (D(1A) dopamine receptor [1]) | Activity (D(2) dopamine receptor [2]) | Ki (D(1A) dopamine receptor [3]) | Ki (D(2) dopamine receptor [4]) | Ki (D(3) dopamine receptor) | Ki (D(1B) dopamine receptor) | Selectivity ratio [5]
1 | c1ccc2c(c1)CCN1Cc3cccc4[nH]cc(c34)C21 (centres undefined) | > 10 µM | Active | Active |  |  |  |  | 
2 | c1ccc2c(c1)CCN1CCc3cccc4[nH]cc(c34)C21 (centres undefined) | > 10 µM | Active | Active | 1.84 µM | 4.46 µM | > 10 µM | 1.53 µM | 
3 | CN1CCc2ccccc2Cc2c[nH]c3cccc(c23)CC1 | 0.0391 µM | Active | Active | 0.0042 µM | 0.004 µM | 0.0429 µM | 0.0025 µM | 
4 | CN1CCc2ccccc2Cc2c([nH]c3ccccc23)CC1 | 0.225 µM | Active | Active | 0.0285 µM | 0.0551 µM | 0.513 µM | 0.0103 µM | 
5 | CN1CCc2ccccc2Cc2c[nH]c3cccc(c23)C1 | > 10 µM |  |  | > 10 µM | > 10 µM | > 10 µM | > 10 µM | 
6 | CN1CCc2ccccc2Cc2[nH]c3ccccc3c2CC1 |  | Active | Active |  |  |  |  | 
7 | CN1Cc2ccccc2[C@@H]2c3cccc4[nH]cc(c34)C[C@H]21 |  |  |  |  |  |  |  | 10
8 | c1ccc2c(c1)CCN1CCc3[nH]c4ccccc4c3C21 (centres undefined) | > 10 µM | Active | Active | 2.1 µM | 1.48 µM | > 10 µM | > 10 µM | 

Reference: ChEMBL document CHEMBL1155427, “Dopamine receptor ligands. Part 18: (1) modification of the structural skeleton of indolobenzazecine-type dopamine receptor antagonists” (J Med Chem, 2010)
